The values below come from ChEMBL document CHEMBL4219120, “Synthesis and SAR study of new hydroxy and chloro-substituted 2,4-diphenyl 5H-chromeno[4,3-b]pyridines as selective topoisomerase IIα-targeting anticancer agents” (Bioorg Med Chem, 2018).

Assay [1] has as its target T1, DNA topoisomerase 1 (Homo sapiens) (UniProt P11387).
T1 sequence (whole entry): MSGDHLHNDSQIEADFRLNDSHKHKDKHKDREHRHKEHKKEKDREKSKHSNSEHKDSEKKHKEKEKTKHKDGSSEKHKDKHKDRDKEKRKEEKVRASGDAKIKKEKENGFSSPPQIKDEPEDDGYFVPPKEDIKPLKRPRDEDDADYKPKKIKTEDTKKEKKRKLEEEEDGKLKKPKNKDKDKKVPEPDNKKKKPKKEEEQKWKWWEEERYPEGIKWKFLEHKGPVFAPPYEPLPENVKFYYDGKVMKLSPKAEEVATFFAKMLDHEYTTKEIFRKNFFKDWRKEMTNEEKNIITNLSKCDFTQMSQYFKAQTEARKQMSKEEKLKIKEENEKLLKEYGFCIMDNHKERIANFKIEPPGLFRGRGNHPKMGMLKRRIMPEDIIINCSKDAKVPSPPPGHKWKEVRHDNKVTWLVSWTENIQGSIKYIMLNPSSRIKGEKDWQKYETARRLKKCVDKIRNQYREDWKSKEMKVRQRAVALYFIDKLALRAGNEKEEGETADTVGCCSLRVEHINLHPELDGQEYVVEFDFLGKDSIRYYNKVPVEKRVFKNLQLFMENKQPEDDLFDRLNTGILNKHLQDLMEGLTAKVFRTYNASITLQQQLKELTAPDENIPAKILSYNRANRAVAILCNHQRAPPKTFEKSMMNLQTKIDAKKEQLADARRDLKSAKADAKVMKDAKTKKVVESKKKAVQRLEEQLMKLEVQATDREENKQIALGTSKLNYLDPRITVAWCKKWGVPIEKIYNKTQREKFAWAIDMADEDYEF
The assay is described as follows: Inhibition of recombinant human topoisomerase 1 assessed as decrease in relaxation of supercoiled pBR322 DNA at 100 uM after 30 mins by agarose gel electrophoresis relative to camptothecin.

The target of assay [2] is DNA topoisomerase 2-alpha (Homo sapiens) (UniProt P11388). The assay is described as follows: Inhibition of recombinant human topoisomerase 2alpha assessed as decrease in relaxation of supercoiled pBR322 DNA at 100 uM after 30 mins by agarose gel electrophoresis relative to control. The essentials: (§1)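 Recombinant human topo IIα (1 unit) with 100 ng supercoiled pBR322 in 10 mM Tris-HCl pH 7.9, 50 mM NaCl, 50 mM KCl, 5 mM MgCl2, 1 mM EDTA, 1 mM ATP, 15 µg/mL BSA, 30 min at 37 °C. Quenched with 7 mM EDTA. 0.8% agarose/TAE gel, 50 V, 1 h; EtBr stain; UV densitometry. Compounds came from 20 mM DMSO stocks. 20 µM was tested only when inhibition at 100 µM exceeded 30%. Etoposide was the positive control.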
Sequence of DNA topoisomerase 2-alpha (Homo sapiens) (P11388 whole entry): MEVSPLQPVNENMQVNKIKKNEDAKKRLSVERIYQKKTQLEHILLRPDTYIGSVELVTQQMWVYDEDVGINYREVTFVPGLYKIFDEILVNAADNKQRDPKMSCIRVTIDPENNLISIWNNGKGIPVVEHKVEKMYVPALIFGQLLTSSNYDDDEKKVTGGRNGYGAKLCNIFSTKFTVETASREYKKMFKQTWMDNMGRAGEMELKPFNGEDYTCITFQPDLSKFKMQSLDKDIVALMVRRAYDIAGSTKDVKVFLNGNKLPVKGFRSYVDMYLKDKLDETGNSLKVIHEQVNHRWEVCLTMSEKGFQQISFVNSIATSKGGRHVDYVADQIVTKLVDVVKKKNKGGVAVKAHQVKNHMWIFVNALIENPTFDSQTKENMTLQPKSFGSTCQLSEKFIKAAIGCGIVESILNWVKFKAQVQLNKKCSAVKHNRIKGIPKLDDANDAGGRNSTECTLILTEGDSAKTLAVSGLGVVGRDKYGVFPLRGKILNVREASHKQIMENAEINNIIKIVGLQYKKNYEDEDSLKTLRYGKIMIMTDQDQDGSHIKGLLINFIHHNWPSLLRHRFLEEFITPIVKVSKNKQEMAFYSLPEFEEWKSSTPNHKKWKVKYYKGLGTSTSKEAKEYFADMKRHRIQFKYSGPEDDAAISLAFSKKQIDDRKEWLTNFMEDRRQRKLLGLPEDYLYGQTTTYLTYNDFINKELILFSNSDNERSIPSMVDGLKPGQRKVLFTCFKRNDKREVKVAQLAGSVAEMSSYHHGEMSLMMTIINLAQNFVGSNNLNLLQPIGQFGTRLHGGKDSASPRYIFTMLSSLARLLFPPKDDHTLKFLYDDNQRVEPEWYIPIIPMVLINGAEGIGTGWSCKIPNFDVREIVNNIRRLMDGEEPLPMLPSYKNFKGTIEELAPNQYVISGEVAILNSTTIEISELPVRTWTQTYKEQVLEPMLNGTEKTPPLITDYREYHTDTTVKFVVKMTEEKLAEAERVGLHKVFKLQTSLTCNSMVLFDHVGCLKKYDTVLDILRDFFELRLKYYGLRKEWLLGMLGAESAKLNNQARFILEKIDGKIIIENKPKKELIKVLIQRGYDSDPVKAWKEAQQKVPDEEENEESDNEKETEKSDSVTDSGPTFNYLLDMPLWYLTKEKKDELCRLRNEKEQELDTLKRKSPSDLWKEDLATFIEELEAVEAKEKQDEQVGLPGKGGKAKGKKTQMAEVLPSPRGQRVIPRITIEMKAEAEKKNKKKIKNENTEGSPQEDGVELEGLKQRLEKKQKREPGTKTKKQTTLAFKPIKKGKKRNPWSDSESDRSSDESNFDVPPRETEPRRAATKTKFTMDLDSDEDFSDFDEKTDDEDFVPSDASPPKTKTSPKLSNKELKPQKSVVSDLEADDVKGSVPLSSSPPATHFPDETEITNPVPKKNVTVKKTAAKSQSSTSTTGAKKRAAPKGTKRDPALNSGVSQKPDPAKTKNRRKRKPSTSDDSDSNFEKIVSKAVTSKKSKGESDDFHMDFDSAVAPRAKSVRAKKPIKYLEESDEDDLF

In another assay the test system is HCT-15. The experiment in a line: Antiproliferative activity against human HCT15 cells after 72 hrs by CCK-8 assay. The following applies: HCT-15, 72 h. It is filed as functional, cell-based. The essentials:
(§2)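 Cells seeded at 2-4 x 10^4 per well and grown overnight in medium with 10% FBS (37 °C, 5% CO2). After 4 h FBS starvation, medium was replaced with medium containing graded compound concentrations for 72 h. CCK-8 was added for 4 h more, then absorbance read at 450 nm. IC50 came from a four-parameter logistic fit. Mean ± S.D. of three experiments, each in triplicate.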

The target of assay [3] is T1, DNA topoisomerase 1 (Homo sapiens). The assay is described as follows: Inhibition of recombinant human topoisomerase 1 assessed as decrease in relaxation of supercoiled pBR322 DNA at 20 uM after 30 mins by agarose gel electrophoresis relative to control. The essentials: (§3)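 Supercoiled pBR322 (100 ng) with 1 unit recombinant human topo I in 10 mM Tris-HCl pH 7.9, 150 mM NaCl, 0.1% BSA, 0.1 mM spermidine, 5% glycerol, 30 min at 37 °C. Stopped with SDS/dye stop solution. Run on 0.8% agarose in TAE, 50 V, 1 h; EtBr-stained; bands quantitated under UV. Compounds came from 20 mM DMSO stocks. 20 µM was tested only when inhibition at 100 µM exceeded 30%. Camptothecin was the positive control.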

In assay [4] the test system is HeLa. The experiment in a line: Antiproliferative activity against human HeLa cells after 72 hrs by CCK-8 assay. In kind it is functional, cell-based. In a few lines: as §2
A general note: Tetrazolium dyes change colour on reduction, which living cells bring about.

The subject of the next assay is T47D. The experiment in a line: Antiproliferative activity against human T47D cells after 72 hrs by CCK-8 assay. It is filed as functional, cell-based. In a few lines: as §2
The target in assay [5] is DNA topoisomerase 2-alpha (Homo sapiens) (UniProt P11388). The assay is described as follows: Inhibition of recombinant human topoisomerase 2alpha assessed as decrease in relaxation of supercoiled pBR322 DNA at 20 uM after 30 mins by agarose gel electrophoresis relative to control. The essentials: as §1
The target in assay [6] is T1, DNA topoisomerase 1 (Homo sapiens). The experiment in a line: Inhibition of recombinant human topoisomerase 1 assessed as decrease in relaxation of supercoiled pBR322 DNA at 20 uM after 30 mins by agarose gel electrophoresis relative to camptothecin.
Assay [7] addresses DNA topoisomerase 2-alpha (Homo sapiens) (UniProt P11388). The experiment in a line: Inhibition of recombinant human topoisomerase 2alpha assessed as decrease in relaxation of supercoiled pBR322 DNA at 100 uM after 30 mins by agarose gel electrophoresis relative to etoposide.
Assay [8] has as its target T1, DNA topoisomerase 1 (Homo sapiens). The experiment in a line: Inhibition of recombinant human topoisomerase 1 assessed as decrease in relaxation of supercoiled pBR322 DNA at 100 uM after 30 mins by agarose gel electrophoresis relative to control. In a few lines:
as §3

Assay [9] deals with DNA topoisomerase 2-alpha (Homo sapiens) (UniProt P11388). The experiment in a line: Inhibition of recombinant human topoisomerase 2alpha assessed as decrease in relaxation of supercoiled pBR322 DNA at 20 uM after 30 mins by agarose gel electrophoresis relative to etoposide.
Assay [10] has the same target. The assay is described as follows: Potency index, ratio of compound effect for recombinant human topoisomerase 2alpha to etoposide effect for recombinant human topoisomerase 2alpha at 20 uM.
For assay [11], the system named is HeLa. The experiment in a line: Potency index, ratio of etoposide IC50 to compound IC50 for human HeLa cells. In kind it is functional.
The test system of assay [12] is HeLa. The assay is described as follows: Potency index, ratio of adriamycin IC50 to compound IC50 for human HeLa cells. In kind it is functional.

Each structure is given as a SMILES string. Activity calls are given as the source filed them. The calls are words filed in the database; no cut-off is given here.

Turning to `Oc1cccc(-c2cc(-c3cccc(Cl)c3)nc3c2COc2ccccc2-3)c1`, the fold change (FC) worked out at 0.36 in assay [1], 1.26 in [7] and 1.79 in assay [9]. The inhibition in assay [2] was 84%; in [5] it was 63.7%; in assay [8] it was 30%. The IC50 with HCT-15 was found to be 2130 nM; with HeLa [4] it was 680 nM; in the assay with T47D, 720 nM. Moreover, the inhibition result in [3] was “inactive”. Also, the “fold change (FC)” value in assay [6] was “inactive”.
With `Oc1ccc(-c2cc(-c3ccc(Cl)cc3)c3c(n2)-c2ccccc2OC3)cc1`, the inhibition is 100% in [2], 1.7% in [3], 19.9% in assay [5] and 38.5% in assay [8]. For the same compound, the IC50 turned out to be 1850 nM in the assay on HCT-15, 2080 nM in the assay with HeLa [4] and 1380 nM in the assay on T47D.
Regarding `Oc1ccc(-c2cc(-c3ccccc3Cl)nc3c2COc2ccccc2-3)cc1`, the “fold change (FC)” value in [1] was “inactive”. Also, the inhibition worked out at 82.7% in [2] and 74.5% in assay [5]. Besides, the values for the IC50 in the assay on HCT-15, in the assay with HeLa [4] and with T47D were 1740 nM, 2110 nM and 750 nM, respectively. Also, the Ratio in assay [10] stood at 2. Besides, the fold change (FC) in assay [7] stood at 1.24; in [9], 2.1. Moreover, the inhibition entry in assay [8] was “inactive”.
On to `Oc1cccc(-c2cc(-c3ccccc3Cl)nc3c2COc2ccccc2-3)c1`, for which the fold change (FC) amounted to 0.99 in assay [1], 0.05 in assay [6], 1.37 in assay [7] and 1.61 in [9]. Further, the inhibition in assay [2] was found to be 90.8%; in [3], 1.7%; in assay [5] it was 57.3%; in [8], 79.1%. Moreover, the results for the IC50 with HCT-15, in the assay with HeLa [4] and with T47D were 870 nM, 2500 nM and 700 nM, respectively.
With `Oc1ccc(-c2cc(-c3ccccc3Cl)c3c(n2)-c2ccccc2OC3)cc1`, the figures for the inhibition in [2], in assay [5] and in [8] were 63.5%, 48.1% and 56.1%, respectively. Besides, the results for the IC50 in the assay with HCT-15, in the assay with HeLa [4] and in the assay on T47D were 4720 nM, 680 nM and 940 nM, respectively. Besides, the inhibition result in assay [3] was “inactive”.
Turning to `Oc1ccc(-c2cc(-c3cccc(Cl)c3)c3c(n2)-c2ccccc2OC3)cc1`, the inhibition in [2] was 79.5%; in [5], 12.1%; in [8] it was 22.8%. In addition, the “Ratio IC50” value worked out at 15.2 in the assay with HeLa [11] and 2.6 in the assay on HeLa [12]. The figures for the IC50 with HCT-15, in the assay with HeLa [4] and with T47D were 3410 nM, 660 nM and 1270 nM, respectively.
With `Oc1ccc(-c2cc(-c3cccc(Cl)c3)nc3c2oc2ccccc23)cc1`, the fold change (FC) in [1] was found to be 1.56; in [6] it was 1.29; in assay [7], 1.01; in assay [9], 0.77.

One may read the inhibition as the drop in the measured response relative to a control, in per cent. The IC50 is the point on the concentration scale where inhibition reaches its midpoint. Read a low IC50 as inhibition by little substance.
